Screening data deposited in PubChem by several laboratories.
HSP90 inh – blocks HSP90-mediated luciferase refolding in reticulocyte lysate; Rabbit reticulocyte lysate, luciferase refolding luminescence, 3 h; inhibition, % at 5.6 µM; 290,000 compounds, 0.91% hits; AID 1789;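 active = inhibition above the screen-wide mean plus 3 SD, computed separately per campaign, cut at about 16% in these data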;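 also: inhibitors lower the luminescence because luciferase stays unfolded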
TRAIL sens C8 – sensitizes caspase-8 expressing cells to TRAIL | AID 624354 | inhibition (viability loss, TRAIL sensitization), % at 10 µM | NB7+C8 cells + TRAIL, ATPlite viability luminescence | 360,000 compounds, 1% hits;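 active = compounds causing at least 50% loss of cell viability in the single-dose screen, relative to plate controls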
PPC-1+TRAIL kill – PPC-1 cancer cell killing with TRAIL present | 220,000 compounds, 0.41% hits | PPC-1 cells + TRAIL, ATPLite viability luminescence | cell killing (% activity), % at 4 µM or 5 µM;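 active = cell killing above 50% in the first pass at 4 µM, then a duplicate retest at 5 µM averaging 50% or more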
FLuc stim CS – affects firefly luciferase, flagging false hits in luciferase stimulation screens | ATPlite luciferase biochemical, luminescence, 10 min; 0 = ATP-free wells, 1 = DMSO control | activation factor at 10 µM | 200,000 tested, under 10 active;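 active = luciferase activation factor, scaled between plate controls, of at least 2 with compound at 10 µM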
Target sequence (P08659 whole entry, looked up): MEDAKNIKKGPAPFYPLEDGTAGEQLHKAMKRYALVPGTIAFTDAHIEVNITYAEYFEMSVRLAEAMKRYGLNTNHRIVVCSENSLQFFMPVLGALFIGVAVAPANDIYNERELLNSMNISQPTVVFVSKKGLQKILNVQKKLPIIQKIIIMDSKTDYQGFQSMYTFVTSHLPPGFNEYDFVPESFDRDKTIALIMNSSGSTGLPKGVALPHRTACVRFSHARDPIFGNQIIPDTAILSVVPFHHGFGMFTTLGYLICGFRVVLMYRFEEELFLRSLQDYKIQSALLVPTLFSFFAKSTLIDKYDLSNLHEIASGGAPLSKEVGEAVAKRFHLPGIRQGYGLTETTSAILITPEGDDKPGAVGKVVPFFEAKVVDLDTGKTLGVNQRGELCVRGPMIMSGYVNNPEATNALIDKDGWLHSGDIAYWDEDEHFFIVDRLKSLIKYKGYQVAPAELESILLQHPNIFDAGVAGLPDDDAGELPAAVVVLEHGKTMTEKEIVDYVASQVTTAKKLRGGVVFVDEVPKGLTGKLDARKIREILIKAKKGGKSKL
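Assay system – cell-free luciferase reagent · Medium – PBS-based ATP solution · Dosing – test compounds dosed from 2 mM stocks in 100% DMSO · Timing – 10 min, room temperature · Technique – light output (luminescence) · Measure – luminescence gain marking luciferase activators · Controls – No-ATP low control, compound-free enzyme-plus-ATP high control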
FLuc inhib CS – counter-screen for luciferase assay inhibitors: firefly luciferase inhibition; ATPLite firefly luciferase biochemical luminescence, 10 min; inhibition, % at 10 µM; 200,000 compounds, 1.5% hits;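 active = inhibition above about 50% when tested at 10 µM, limit read from the data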
Hits are given with their value. Hits are enriched below; roughly 2% of the tested compounds scored in any of these assays.

CC(=O)NC(Cc1cccc(C)c1)C(=O)NC1CCN(S(=O)(=O)c2ccccc2)CC1 (stereo not drawn) was read as HSP90 inh inactive and TRAIL sens C8 inactive.
CCOc1cc(N2CCOCC2)c(OCC)cc1NC(=O)COC(=O)c1c(C)noc1C was read as TRAIL sens C8 inactive.
`O=S1(=O)CCN(C(CCO)c2cccc(C(F)(F)F)c2)CC1` (stereo not drawn) gave HSP90 inh inactive, TRAIL sens C8 inactive, PPC-1+TRAIL kill inactive, FLuc stim CS inactive and FLuc inhib CS inactive.
`O=C(N/N=C/c1ccc(O)c(O)c1)N/N=C/c1ccc(O)c(O)c1` gave HSP90 inh inactive and TRAIL sens C8 55.
Screening Cc1ccc(-c2cc3ccccc3nc2N2CCOCC2)cc1 returned HSP90 inh inactive, TRAIL sens C8 inactive, PPC-1+TRAIL kill inactive, FLuc stim CS inactive and FLuc inhib CS inactive.
For COc1ccc(Cn2c(SCc3cc(C)ccc3C)nc3cc(OC)c(OC)cc3c2=N)cc1 the results were HSP90 inh inactive, TRAIL sens C8 91.7, PPC-1+TRAIL kill inactive, FLuc stim CS inactive and FLuc inhib CS inactive.
For COc1ccc2c(c1OC)C(=O)OC2Nc1nc(-c2ccc(-c3ccccc3)cc2)cs1 (stereo not drawn) the results were HSP90 inh inactive, TRAIL sens C8 62, PPC-1+TRAIL kill inactive, FLuc stim CS inactive and FLuc inhib CS 74.
Screening NC(=O)c1ccccc1N/C=C/C(=O)c1cccs1 returned HSP90 inh inactive, TRAIL sens C8 58, PPC-1+TRAIL kill inactive, FLuc stim CS inactive and FLuc inhib CS 85.
For Cc1ccc2nc(Cl)c3nnnn3c2c1 the results were HSP90 inh inactive, TRAIL sens C8 61.5, PPC-1+TRAIL kill inactive, FLuc stim CS inactive and FLuc inhib CS inactive.
`COc1ccc(S(=O)(=O)N2CCC(C(=O)NCCC3=CCCCC3)CC2)cc1C` gave HSP90 inh inactive, TRAIL sens C8 54, PPC-1+TRAIL kill inactive, FLuc stim CS inactive and FLuc inhib CS inactive.
For O=C(NCc1ccccn1)c1ccc(OC2CCN(Cc3ccc(CO)o3)CC2)cc1 the results were HSP90 inh inactive and TRAIL sens C8 inactive.
Screening CS(=O)(=O)c1ccccc1-c1nc(-c2ccc(C(F)(F)F)cc2)no1 returned HSP90 inh inactive, TRAIL sens C8 inactive, PPC-1+TRAIL kill inactive, FLuc stim CS inactive and FLuc inhib CS inactive.
`Cc1ccccc1C(=O)NCC(=O)OC1CCCCC1=O` (stereo not drawn) gave TRAIL sens C8 inactive.
For Cn1c(=N)n(CC(=O)O)c2ccccc21 the results were HSP90 inh inactive, TRAIL sens C8 inactive, PPC-1+TRAIL kill inactive, FLuc stim CS inactive and FLuc inhib CS inactive.
For CCn1c(SCCN2CCOCC2)nc2c1c(=O)n(C)c(=O)n2C the results were HSP90 inh inactive and TRAIL sens C8 inactive.
COCCCNC1=C(Cl)C(=O)c2ccccc2C1=O was read as HSP90 inh inactive, TRAIL sens C8 inactive and PPC-1+TRAIL kill inactive.
Screening CCCS(=O)(=O)NC(=O)C1(C)CCCN(C(=O)c2cccc(Cl)c2)C1 (stereo not drawn) returned TRAIL sens C8 inactive.
Screening O=C(Nc1ccc(NC(=O)c2ccc3c(c2)OCCO3)cc1)c1ccccc1 returned HSP90 inh inactive and TRAIL sens C8 inactive.
For c1ccc(-c2cnc(-c3ccccc3)nc2)cc1 the results were HSP90 inh inactive, TRAIL sens C8 74.9, PPC-1+TRAIL kill inactive, FLuc stim CS inactive and FLuc inhib CS 66.4.
O=C(Nc1ccc2c(c1)OCCO2)NC1CCCCC1 was read as HSP90 inh inactive, TRAIL sens C8 55, PPC-1+TRAIL kill inactive, FLuc stim CS inactive and FLuc inhib CS 71.
`Cc1ccc2nc(-c3ccc(SCC(=O)Nc4ccc5c(c4)OCCO5)nc3)[nH]c2c1` gave HSP90 inh inactive, TRAIL sens C8 inactive, PPC-1+TRAIL kill inactive, FLuc stim CS inactive and FLuc inhib CS 62.
Fc1ccc2nc(Nc3nc4cc5c(cc4s3)OCCO5)sc2c1 was read as HSP90 inh inactive, TRAIL sens C8 inactive, PPC-1+TRAIL kill inactive, FLuc stim CS inactive and FLuc inhib CS 52.1.
`C=CCOc1ccccc1CN(C(=O)CCl)c1ccc2c(c1)OCO2` gave HSP90 inh inactive and TRAIL sens C8 96.
For Nc1nc(SCC(=O)c2cccs2)n[nH]1 the results were HSP90 inh inactive, TRAIL sens C8 inactive, PPC-1+TRAIL kill inactive, FLuc stim CS inactive and FLuc inhib CS inactive.
Screening CCOC(=O)C1C(c2ccc(C(=O)O)cc2)NC(=O)NC1(O)C(F)(F)F (stereo not drawn) returned HSP90 inh inactive and TRAIL sens C8 inactive.
